EBNA-1 inhibitor: EBNA-1 DNA-binding inhibitors, primary screen, biochemical, fluorescence polarization. inhibition, % at 14.8 µM. 300,000 tested, 0.34% active; in the data active means inhibition above about 28%
HCV core dimer: inhibitors of HCV core protein dimerization, primary screen, biochemical, TR-FRET, high-throughput | TR-FRET GST/Flag-core106 dimerization, 1536-well | inhibition, % at 5 µM | 300,000 tested, 0.33% active;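 active means inhibition above the mean of all tested compounds plus 3 SD, set per screening campaign, cut at about 45% in these data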
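test system = GST/Flag-tagged HCV core106 proteins | probe or stimulus = Eu donor and XL665 acceptor anti-tag antibodies | times = compound-protein-antibody incubation 4 h at 22.5 °C | signal = TR-FRET, excitation 340 nm, emission 617 and 671 nm | measure = percent inhibition of core106 dimerization signal | controls = wells lacking GST-core106 and wells with excess unlabelled core106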
ZTA counter: ZTA (EBV) inhibition in EBNA-1 counter-screen; P03206; ZTA-DNA binding, fluorescence polarization; inhibition, % at 11 µM; 320,000 tested, 0.15% active; AID 2234; in the data active means inhibition above about 33%
Target sequence (P03206 whole entry, looked up): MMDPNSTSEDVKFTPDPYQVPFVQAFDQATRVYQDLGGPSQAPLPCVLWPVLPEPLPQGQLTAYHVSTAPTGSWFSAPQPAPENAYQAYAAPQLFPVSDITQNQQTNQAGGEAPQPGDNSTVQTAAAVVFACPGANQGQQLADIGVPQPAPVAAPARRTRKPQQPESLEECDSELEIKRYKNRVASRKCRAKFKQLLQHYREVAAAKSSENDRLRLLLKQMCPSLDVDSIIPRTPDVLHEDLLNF
PfM18AAP inh: PfM18AAP inhibitors, malaria aminopeptidase, primary screen, biochemical, QFRET, recombinant enzyme | M18 aspartyl aminopeptidase (Plasmodium falciparum 3D7) | H-Glu-NHMec fluorogenic cleavage | inhibition, % at 7.35 µM | 290,000 tested, 1.2% active;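 active means inhibition above the campaign mean inhibition over all tested compounds plus 3 SD, cut at about 28% in these data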
HCV NS3 hel inh: inhibitors of HCV NS3 helicase, primary screen, biochemical, Cy5 molecular beacon fluorescence; Hepatitis C virus NS3 helicase; NS3 helicase DNA unwinding; inhibition, % at 10.9 µM; 290,000 tested, 0.56% active; AID 1800, 2009;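 active means inhibition above the mean of all tested compounds plus 3 SD, set per campaign, cut at about 35% in these data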
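Compound dosing – single dose, 10.9 µM nominal final, DMSO 0.8% final · System – NS3 helicase fragment of HCV · Buffer or medium – MOPS pH 6.5, MgCl2, DTT, Tween20, BSA · Signal – Cy5 beacon fluorescence read at start and 1 h · Also added – annealed dual-labelled DNA beacon duplex, ATP-started · Schedule – 1 h at 25 °C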
ALR H2O2 inh: inhibitors of human ALR sulfhydryl oxidase, primary screen, biochemical, H2O2 detection, HRP-luminol luminescence, single point. purified ALR, DTT oxidation. FAD-linked sulfhydryl oxidase ALR (Homo sapiens), P55789. 290,000 tested, 3.8% active. inhibition, % (concentration not given with the values);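 active means mean replicate inhibition above about 79%, with every replicate also reaching it, limit read from the data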
Target sequence (P55789 whole entry, looked up): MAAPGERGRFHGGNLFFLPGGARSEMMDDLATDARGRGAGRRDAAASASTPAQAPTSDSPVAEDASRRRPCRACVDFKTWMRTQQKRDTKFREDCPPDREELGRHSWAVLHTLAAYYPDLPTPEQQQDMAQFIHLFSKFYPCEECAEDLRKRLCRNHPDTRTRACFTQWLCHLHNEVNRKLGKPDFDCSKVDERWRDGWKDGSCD
EBNA-1 inh conf: EBNA-1 DNA-binding inhibitors, retest, confirmation, biochemical, fluorescence polarization, triplicate. shares compounds with EBNA-1 inhibitor. Recombinant EBNA-1 DBD, Cy5-DNA fluorescence polarization. inhibition, % at 14.8 µM. 830 tested, 35% active. AID 2292, 2010;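 active means mean inhibition across replicates above a set limit taken from the earlier primary screen, cut at about 28% in these data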
ZTA counter trip: EBV Zta DNA binding inhibitors, counter-screen for EBNA-1 inhibitor project, biochemical, fluorescence polarization, triplicate; inhibition, % at 11.1 µM; Zta-ZRE DNA binding, Cy5 fluorescence polarization; AID 2328, 2010; shares compounds with EBNA-1 inhibitor; 830 tested, under 10 active;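 active means mean inhibition over triplicates above a set limit taken from the primary EBNA-1 screen, cut at about 37% in these data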;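 further: purified full length Zta protein with Cy5 labeled ZRE DNA probe; inhibitors lower polarization by freeing the labeled DNA probe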
Each line names hits and unclear results; the compound was inactive in the other large screens (follow-up assays come after a bar, where shown). An excerpt weighted towards active compounds, which were near 5.2% of everything screened.

CCn1c(SCC(=O)c2c[nH]c3ccccc23)nnc1-c1cccs1	EBNA-1 inhibitor 29.6 | EBNA-1 inh conf inactive | ZTA counter trip inactive
NS(=O)(=O)c1ccc(NC(=O)/C=C/c2cccs2)cc1	EBNA-1 inhibitor 55 | EBNA-1 inh conf inactive | ZTA counter trip inactive
COc1cccc(/C=N/NC(=O)c2ccc(CN3c4cccc5cccc(c45)S3(=O)=O)cc2)c1	EBNA-1 inhibitor 30 | EBNA-1 inh conf inactive | ZTA counter trip inactive
COc1ccc(Cc2c(Cl)ncnc2Cl)cc1	EBNA-1 inhibitor 32.9 | EBNA-1 inh conf inactive | ZTA counter trip inactive
Cc1cccc(S(=O)(=O)N2CCn3cccc3C2C)c1 (centres undefined)	none (no result: EBNA-1 inhibitor, HCV core dimer, PfM18AAP inh, HCV NS3 hel inh)
COCCCNC(=O)c1c(N)n(-c2ccc(S(N)(=O)=O)cc2)c2nc3ccccc3nc12	EBNA-1 inhibitor 113 | EBNA-1 inh conf 65 | ZTA counter trip inactive
COc1ccc(C(=O)NC(=S)N(C)Cc2ccccc2)cc1Br	EBNA-1 inhibitor 45.5 | EBNA-1 inh conf inactive | ZTA counter trip inactive
Cc1cccc(NC(=O)CN2C(=O)N/C(=C/c3cc(C)n(C)c3C)C2=O)c1	none (no result: EBNA-1 inhibitor, HCV core dimer, ZTA counter, ALR H2O2 inh)
COc1cccc(N2CCN(S(=O)(=O)c3ccc4c(c3)N(C(C)=O)CCO4)CC2)c1	none
CCn1c(=O)c2ccccc2n(Cc2ccccc2C)c1=O	none
COc1ccccc1NS(=O)(=O)c1cc(NC(=O)c2ccc3ccccc3n2)ccc1Cl	EBNA-1 inhibitor 52 | EBNA-1 inh conf inactive | ZTA counter trip inactive
CCNC(=S)SCCOc1ccccc1C	none
Clc1ccc(-c2nc(-c3cc4cc(Cl)ccc4o3)cs2)cc1	none
Cc1ccccc1OCC(=O)Nc1ccc(Cc2ccncc2)cc1	none
O=C(c1ccc(CN2CCc3ccccc3C2)cc1)N1CCc2ccccc2C1	EBNA-1 inhibitor 38 | EBNA-1 inh conf inactive | ZTA counter trip inactive
Cc1ccc([C@H]2C(C(=O)O)=CC[C@@H](c3ccc(C)cc3)N2S(=O)(=O)c2ccc(C)cc2)cc1	none (no result: EBNA-1 inhibitor, HCV core dimer, ZTA counter, PfM18AAP inh, HCV NS3 hel inh)
COc1ccc(O)c(-c2cc(C(F)(F)C(F)F)nc(-c3ccccc3)n2)c1	EBNA-1 inhibitor 31 | EBNA-1 inh conf inactive | ZTA counter trip inactive
O=C(C1CC1)N1N=C(C2CCCCC2)CC1(O)C(F)(F)F (centres undefined)	none
CC(OCc1ccccc1)C(NC(=O)OC(C)(C)C)C(=O)NCC1CCCO1 (centres undefined)	EBNA-1 inhibitor 46 | EBNA-1 inh conf inactive | ZTA counter trip inactive
COc1cc(CCC(=O)NCc2ccc(F)cc2)cc(OC)c1OC	none
O=c1c(C(c2ccccc2)c2c(O)sc3ccccc3c2=O)c(O)sc2ccccc12	EBNA-1 inhibitor 60 | EBNA-1 inh conf 38 | ZTA counter trip 39
O=C(Nc1cccc2cccnc12)C1CCCC1	none (no result: ALR H2O2 inh)
O=C(NCCc1c[nH]c2ccccc12)C(=O)Nc1ccccc1	EBNA-1 inhibitor 35.2 | EBNA-1 inh conf inactive | ZTA counter trip inactive
COc1cc(/C=N/NC(=O)C2CCN(CC(O)COCc3ccccc3)CC2)cc(OC)c1OC (centres undefined)	none
COc1ccc(NC(=O)Nc2ccc3c(c2)CC(=O)N([C@H](C)CO)C[C@H](C)[C@H](CN(C)Cc2ccc(C(=O)O)cc2)O3)cc1	none (no result: EBNA-1 inhibitor, HCV core dimer, ZTA counter, PfM18AAP inh, HCV NS3 hel inh)
Cc1cc(N2CCN(c3ccccc3)CC2)nc(-c2ccccc2)n1	none
CCOCCn1c(=O)c2c(nc3n2CC(C)CN3Cc2ccccc2)n(C)c1=O (centres undefined)	none
CN(c1ccc(OCC(=O)Nc2nc3ccccc3s2)cc1)S(=O)(=O)c1ccccc1	EBNA-1 inhibitor 46.6 | EBNA-1 inh conf inactive | ZTA counter trip inactive
Cc1ccc(/C(N)=N/OC(=O)c2ccc3ccccc3c2)cc1	EBNA-1 inhibitor 31.3 | EBNA-1 inh conf 42.5 | ZTA counter trip inactive
Cc1ccc(-c2cc(C(=O)Nc3ccc(S(=O)(=O)Nc4nc(C)cc(C)n4)cc3)c3ccccc3n2)cc1	none
C=CCn1c(SCC(=O)Nc2ccccc2OC)nc2c([nH]c3ccccc32)c1=O	EBNA-1 inhibitor 40 | EBNA-1 inh conf inactive | ZTA counter trip inactive
CN1CCN(c2ccc(-c3cccc(NC(=O)COc4ccc(Cl)cc4Cl)c3)nn2)CC1	EBNA-1 inhibitor 28 (no result: PfM18AAP inh, HCV NS3 hel inh) | EBNA-1 inh conf 51 | ZTA counter trip inactive
CC(C)NC(=O)C(Sc1ccccc1)c1ccccc1 (centres undefined)	EBNA-1 inhibitor 39 | EBNA-1 inh conf inactive | ZTA counter trip inactive
Cc1cccc(NC(=O)c2ccccc2C(=O)Nc2cccc(C)c2)c1	none (no result: PfM18AAP inh, HCV NS3 hel inh)
O=C(OCC(=O)N1CCN(c2ccccc2)CC1)c1ccccn1	none
OCC(O)[C@@H](O[C@H]1O[C@H](CO)[C@@H](O)[C@H](O)[C@H]1O)[C@H](O)[C@@H](O)CO (some centres undefined)	none (no result: PfM18AAP inh, HCV NS3 hel inh)
COc1ccc(NC(=O)c2ccc3c(c2)CCN3S(=O)(=O)c2ccccc2)c(OC)c1	EBNA-1 inhibitor 28 | EBNA-1 inh conf inactive | ZTA counter trip inactive
COCCn1c(SCC#N)nnc1-c1ccccc1	none
CN1C(=O)N(C)C2(c3ccccc3)Nn3c(s/c(=C/c4ccco4)c3=O)=NC12c1ccccc1 (centres undefined)	EBNA-1 inhibitor 45 | EBNA-1 inh conf 77 | ZTA counter trip inactive
O=C(NNc1c(Cl)cccc1Cl)c1c(F)cccc1Cl	none
Cc1ccnc(NS(=O)(=O)c2ccc(NC(=O)c3cc(-c4ccc(Br)cc4)nc4ccccc34)cc2)n1	EBNA-1 inhibitor 31.9 | EBNA-1 inh conf inactive | ZTA counter trip inactive
CCc1nnc(NC(=O)CSc2nc3cc4c(cc3cc2C)OCCO4)s1	EBNA-1 inhibitor 102 | EBNA-1 inh conf 98 | ZTA counter trip inactive
COCCn1cnc2c1c(=O)n(Cc1ccc(C#N)cc1)c(=O)n2Cc1ccccc1	none
Cc1ccc(Nc2c(-c3ccc(C)o3)nc3ncccn23)cc1	none (no result: ALR H2O2 inh)

Source: PubChem (several laboratories)
